Assay results published in ChEMBL document CHEMBL1135047, “Discovery of 5-hydroxyalkyl-4-phenylpyridines as a new class of glucagon receptor antagonists” (Bioorg Med Chem Lett, 2002).

target: T1, Glucagon receptor (Homo sapiens, UniProt P47871); assay: Inhibitory concentration against binding to the human glucagon receptor (hGR)
T1 sequence (P47871 whole entry): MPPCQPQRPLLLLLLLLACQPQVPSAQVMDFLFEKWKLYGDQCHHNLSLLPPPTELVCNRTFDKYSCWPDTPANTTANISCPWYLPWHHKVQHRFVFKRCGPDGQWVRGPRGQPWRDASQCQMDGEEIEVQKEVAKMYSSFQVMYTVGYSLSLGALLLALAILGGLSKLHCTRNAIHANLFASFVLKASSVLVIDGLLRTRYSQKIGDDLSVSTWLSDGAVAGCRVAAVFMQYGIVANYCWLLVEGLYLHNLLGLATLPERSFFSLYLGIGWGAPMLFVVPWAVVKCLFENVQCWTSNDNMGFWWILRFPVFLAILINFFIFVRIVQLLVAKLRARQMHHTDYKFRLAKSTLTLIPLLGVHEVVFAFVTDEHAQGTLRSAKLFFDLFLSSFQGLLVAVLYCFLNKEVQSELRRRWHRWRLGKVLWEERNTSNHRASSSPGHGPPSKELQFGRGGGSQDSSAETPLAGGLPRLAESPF

IC50 [µM] | Compound
7 | CC(C)=Cc1c(C(C)C)nc(C(C)C)c(CO)c1-c1ccc(F)cc1
6 | C=Cc1c(C(C)C)nc(C(C)C)c(CO)c1-c1ccc(F)cc1
9.5 | COC(=O)c1c(C(C)C)nc(C(C)C)c(CO)c1-c1ccc(F)cc1
20 | CCCCCc1c(CC)nc(CC)c(CO)c1-c1ccccc1
0.3 | CCCCCc1c(C(C)C)nc(C(C)C)c(C(C)O)c1-c1ccc(F)cc1 (configuration not stated)
> 20 | CCCCCc1c(C)nc(C)c(CO)c1-c1ccccc1
0.25 | CCCCc1c(C(C)C)nc(C(C)C)c(C(C)O)c1-c1ccc(F)cc1 (configuration not stated)
0.35 | CCCCCCc1c(C(C)C)nc(C(C)C)c(CO)c1-c1ccc(F)cc1
0.7 | CCCCCc1c(C(C)C)nc(C(C)C)c(CO)c1-c1ccc(F)cc1
1.4 | CCCCCc1c(C(C)C)nc(C(C)C)c(CO)c1-c1ccccc1
1.8 | CCc1c(C(C)C)nc(C(C)C)c(CO)c1-c1ccccc1
> 20 | CC(C)c1nc(C(C)C)c(CO)c(-c2ccc(F)cc2)c1CO
> 20 | CCc1c(C)nc(C)c(CO)c1-c1ccccc1
> 20 | CCc1nc(CC)c(CO)c(-c2ccccc2)c1CC
9 | COCc1c(C(C)C)nc(C(C)C)c(CO)c1-c1ccc(F)cc1
0.15 | CCCCCc1c(C(C)C)nc(C(C)C)c([C@@H](C)O)c1-c1ccc(F)cc1 (single isomer, unassigned)

target: T1, Glucagon receptor; assay: Inhibitory concentration against cAMP production in hGR-CHO cells; format: functional, cell-based
In short: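 hGR-CHO cells grown to confluency, preincubated 10 min at 37 °C in assay buffer, then 10 min with 100 µM isobutylmethylxanthine. Test compound at 10 nM to 10 µM final, then glucagon at 10 pM final; 15 min incubation. Stopped with 65% ethanol; extracted cAMP measured by SPA assay. DMSO 0.1% control.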

IC50 [nM] | Compound
2000 | CC(C)=Cc1c(C(C)C)nc(C(C)C)c(CO)c1-c1ccc(F)cc1
